Data reported in ChEMBL document CHEMBL1147968, “Novel lbeta-methylcarbapenems having cyclic sulfonamide moieties: synthesis and evaluation of in vitro antibacterial activity” (2007).

Legend:
[1] = system: Enterococcus faecium; assay: Antibacterial activity against Streptococcus faecium 77A after 18 to 24 hrs by agar dilution method; assay type: functional
In short: (§1)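 MICs were determined by agar dilution on test agar. An overnight tryptosoy broth culture was diluted in the same broth to about 10⁶ cells/mL and spotted with an inoculating device onto agar containing serial twofold dilutions of compound. Plates were incubated at 37 °C for 18–20 h, and the MIC was the lowest concentration with no visible growth.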

[2] = system: Streptococcus agalactiae; assay: Antibacterial activity against Streptococcus agalactiae B after 18 to 24 hrs by agar dilution method; assay type: functional; in short: as §1
[3] = system: Enterococcus durans; assay: Antibacterial activity against Streptococcus durans D after 18 to 24 hrs by agar dilution method; assay type: functional; in short: as §1
[4] = system: Salmonella paratyphi; assay: Antibacterial activity against Salmonella paratyphi A after 18 to 24 hrs by agar dilution method; assay type: functional, Salmonella enterica subsp. enterica serovar Paratyphi A; details: Salmonella enterica
In short: (§2)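 Agar dilution on test agar with serial twofold dilutions of compound. Overnight tryptosoy broth cultures diluted in the same broth to about 10⁶ cells/mL, then applied with an inoculating device. Plates incubated at 37 °C for 18–20 h.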

[5] = system: Priestia megaterium; assay: Antibacterial activity against Bacillus megaterium after 18 to 24 hrs by agar dilution method; assay type: functional; in short: as §1
[6] = system: Pseudomonas aeruginosa; assay: Antibacterial activity against Pseudomonas aeruginosa 9027 after 18 to 24 hrs by agar dilution method; assay type: functional; in short: as §1
[7] = system: Staphylococcus aureus; assay: Antibacterial activity against Staphylococcus aureus 1218 after 18 to 24 hrs by agar dilution method; assay type: functional; in short: as §1
[8] = system: Staphylococcus; assay: Antibacterial activity against coagulase negative Staphylococcus after 18 to 24 hrs by agar dilution method; assay type: functional
In short: (§3)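 Agar dilution on test agar holding serial twofold dilutions of compound. Overnight tryptosoy broth cultures were diluted in the same broth to about 10⁶ cells/mL and spotted with an inoculating device. Plates were incubated at 37 °C for 18–20 h.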

[9] = system: Enterococcus faecalis; assay: Antibacterial activity against Enterococcus faecalis 2347 after 18 to 24 hrs by agar dilution method; assay type: functional; in short: as §1
[10] = system: Streptococcus pyogenes; assay: Antibacterial activity against Streptococcus pyogenes 9889 after 18 to 24 hrs by agar dilution method; assay type: functional; in short: as §3
[11] = system: Streptococcus agalactiae; assay: Antibacterial activity against Streptococcus agalactiae 32 after 18 to 24 hrs by agar dilution method; assay type: functional; in short: as §1
[12] = system: Streptococcus pneumoniae; assay: Antibacterial activity against Streptococcus pneumoniae 0025 after 18 to 24 hrs by agar dilution method; assay type: functional; in short: as §1
[13] = system: Haemophilus influenzae; assay: Antibacterial activity against Haemophilus influenzae 1210 after 18 to 24 hrs by agar dilution method; assay type: functional; in short: as §1
[14] = system: Escherichia coli; assay: Antibacterial activity against Escherichia coli 04 after 18 to 24 hrs by agar dilution method; assay type: functional; in short: as §1
[15] = system: Klebsiella pneumoniae; assay: Antibacterial activity against Klebsiella pneumoniae 523 after 18 to 24 hrs by agar dilution method; assay type: functional; in short: as §1
[16] = system: Citrobacter freundii; assay: Antibacterial activity against Citrobacter freundii 323 after 18 to 24 hrs by agar dilution method; assay type: functional; in short: as §1
[17] = system: Enterobacter cloacae; assay: Antibacterial activity against Enterobacter cloacae 34 after 18 to 24 hrs by agar dilution method; assay type: functional; in short: as §1
[18] = system: Serratia marcescens; assay: Antibacterial activity against Serratia marcescens 3349 after 18 to 24 hrs by agar dilution method; assay type: functional; in short: as §1
[19] = system: Acinetobacter baumannii; assay: Antibacterial activity against Acinetobacter baumannii 2289 after 18 to 24 hrs by agar dilution method; assay type: functional; in short: as §1
[20] = system: Pseudomonas aeruginosa; assay: Antibacterial activity against Pseudomonas aeruginosa 5455 after 18 to 24 hrs by agar dilution method; assay type: functional; in short: as §1
[21] = system: Staphylococcus aureus; assay: Antibacterial activity against Staphylococcus aureus giorgio after 18 to 24 hrs by agar dilution method; assay type: functional; in short: as §1
[22] = system: Staphylococcus aureus; assay: Antibacterial activity against Staphylococcus aureus 209P after 18 to 24 hrs by agar dilution method; assay type: functional; in short: as §1
[23] = system: Staphylococcus aureus; assay: Antibacterial activity against Staphylococcus aureus 503 after 18 to 24 hrs by agar dilution method; assay type: functional; in short: as §1
[24] = system: Micrococcus luteus; assay: Antibacterial activity against Micrococcus luteus ATCC 9341 after 18 to 24 hrs by agar dilution method; assay type: functional; in short: as §1
[25] = system: Pseudomonas aeruginosa; assay: Antibacterial activity against Pseudomonas aeruginosa 77/2 after 18 to 24 hrs by agar dilution method; assay type: functional; in short: as §1
[26] = system: Pseudomonas aeruginosa; assay: Antibacterial activity against Pseudomonas aeruginosa 110/2 after 18 to 24 hrs by agar dilution method; assay type: functional; in short: as §1
[27] = system: Pseudomonas aeruginosa; assay: Antibacterial activity against Pseudomonas aeruginosa 880/2 after 18 to 24 hrs by agar dilution method; assay type: functional; in short: as §1
[28] = system: Burkholderia cepacia; assay: Antibacterial activity against Pseudomonas cepacia after 18 to 24 hrs by agar dilution method; assay type: functional; in short: as §1
[29] = system: Escherichia coli; assay: Antibacterial activity against Escherichia coli 086 after 18 to 24 hrs by agar dilution method; assay type: functional; in short: as §1
[30] = system: Escherichia coli; assay: Antibacterial activity against Escherichia coli 0114 after 18 to 24 hrs by agar dilution method; assay type: functional; in short: as §1
[31] = system: Escherichia coli; assay: Antibacterial activity against Escherichia coli 0126 after 18 to 24 hrs by agar dilution method; assay type: functional; in short: as §1
[32] = system: Escherichia coli; assay: Antibacterial activity against Escherichia coli V6311/65 after 18 to 24 hrs by agar dilution method; assay type: functional; in short: as §1
[33] = system: Escherichia coli; assay: Antibacterial activity against Escherichia coli TEM after 18 to 24 hrs by agar dilution method; assay type: functional; in short: as §1
[34] = system: Escherichia coli; assay: Antibacterial activity against Escherichia coli 1507 after 18 to 24 hrs by agar dilution method; assay type: functional; in short: as §1
[35] = system: Salmonella typhimurium; assay: Antibacterial activity against Salmonella Typhimurium after 18 to 24 hrs by agar dilution method; assay type: functional, Salmonella enterica subsp. enterica serovar Typhimurium; details: Salmonella enterica; in short: as §1
[36] = system: Salmonella typhi; assay: Antibacterial activity against Salmonella typhi after 18 to 24 hrs by agar dilution method; assay type: functional, Salmonella enterica subsp. enterica serovar Typhi; details: Salmonella enterica; in short: as §2
[37] = system: Salmonella; assay: Antibacterial activity against Salmonella orion after 18 to 24 hrs by agar dilution method; assay type: functional; in short: as §1
[38] = Antibacterial activity against Salmonella give after 18 to 24 hrs by agar dilution method; assay type: functional, Salmonella enterica subsp. enterica serovar Give; details: Salmonella enterica; in short: as §1
[39] = system: Serratia marcescens; assay: Antibacterial activity against Serratia marcescens 370 after 18 to 24 hrs by agar dilution method; assay type: functional; in short: as §1
[40] = system: Klebsiella pneumoniae; assay: Antibacterial activity against Klebsiella pneumoniae 477 after 18 to 24 hrs by agar dilution method; assay type: functional; in short: as §1
[41] = system: Proteus mirabilis; assay: Antibacterial activity against Proteus mirabilis 112/3 after 18 to 24 hrs by agar dilution method; assay type: functional; in short: as §1
[42] = system: Enterobacter cloacae; assay: Antibacterial activity against Enterobacter cloacae after 18 to 24 hrs by agar dilution method; assay type: functional; in short: as §1
[43] = system: Enterobacter cloacae; assay: Antibacterial activity against Enterobacter cloacae 417 after 18 to 24 hrs by agar dilution method; assay type: functional; in short: as §1
[44] = system: Serratia marcescens; assay: Antibacterial activity against Serratia marcescens 6093 after 18 to 24 hrs by agar dilution method; assay type: functional; in short: as §1
[45] = system: Serratia marcescens; assay: Antibacterial activity against Serratia marcescens 14273 after 18 to 24 hrs by agar dilution method; assay type: functional; in short: as §1
[46] = system: Proteus mirabilis; assay: Antibacterial activity against Proteus mirabilis 174/3 after 18 to 24 hrs by agar dilution method; assay type: functional; in short: as §1
[47] = system: Proteus vulgaris; assay: Antibacterial activity against Proteus vulgaris 868 after 18 to 24 hrs by agar dilution method; assay type: functional; in short: as §1
[48] = system: Providencia rettgeri; assay: Antibacterial activity against Proteus rettgeri 936 after 18 to 24 hrs by agar dilution method; assay type: functional; in short: as §1
[49] = system: Providencia rettgeri; assay: Antibacterial activity against Proteus rettgeri 937 after 18 to 24 hrs by agar dilution method; assay type: functional; in short: as §1
[50] = system: Pasteurella multocida; assay: Antibacterial activity against Pasteurella multocida after 18 to 24 hrs by agar dilution method; assay type: functional; in short: as §1
[51] = system: Trueperella pyogenes; assay: Antibacterial activity against Corynebacterium pyogenes after 18 to 24 hrs by agar dilution method; assay type: functional; in short: as §1
[52] = system: Corynebacterium diphtheriae; assay: Antibacterial activity against Corynebacterium diphtheriae after 18 to 24 hrs by agar dilution method; assay type: functional; in short: as §1
[53] = system: Bacillus subtilis; assay: Antibacterial activity against Bacillus subtilis ATCC 6633 after 18 to 24 hrs by agar dilution method; assay type: functional; in short: as §1
[54] = Antibacterial activity against Salmonella oranienburg after 18 to 24 hrs by agar dilution method; assay type: functional, Salmonella enterica subsp. enterica serovar Oranienburg; details: Salmonella enterica; in short: as §1

Measured: MIC

C[C@@H](O)[C@H]1C(=O)N2C(C(=O)O)=C(SCCNC=N)C[C@H]12 [IMIPENEM ANHYDROUS]
1.56 µg/mL: [7] | [9]
0.01 µg/mL: [2] | [11] | [22] | [24] | [51]
0.195 µg/mL: [14]
0.391 µg/mL: [16]
0.4 µg/mL: [35] | [44] | [54]
0.2 µg/mL: [33] | [37] | [38] | [39] | [40] | [41] | [48] | [49]
12.5 µg/mL: [19]
0.781 µg/mL: [15] | [17] | [18]
6.25 µg/mL: [13]
< 0.01 µg/mL: [1] | [10] | [12] | [23] | [50] | [52]
3.12 µg/mL: [20]
0.8 µg/mL: [6] | [25] | [26] | [27] | [28] | [45]
0.025 µg/mL: [8]
0.05 µg/mL: [32] | [36]
0.02 µg/mL: [21]
0.03 µg/mL: [5] | [53]
0.1 µg/mL: all other assays above

C[C@@H](O)[C@H]1C(=O)N2C(C(=O)O)=C(S[C@@H]3CN[C@H](C(=O)N(C)C)C3)[C@H](C)[C@H]12 [MEROPENEM]
0.013 µg/mL: [10]
12.5 µg/mL: [9] | [19]
0.2 µg/mL: [27] | [45]
0.098 µg/mL: [8]
0.01 µg/mL: [12] | [32] | [36] | [42] | [43]
0.02 µg/mL: [30] | [33] | [34] | [38] | [52]
0.049 µg/mL: [11] | [14] | [18]
3.12 µg/mL: [13]
1.56 µg/mL: [20]
6.25 µg/mL: [7]
0.8 µg/mL: [3] | [25]
0.1 µg/mL: [21] | [22] | [37] | [41] | [46] | [47] | [48]
0.025 µg/mL: [15] | [16] | [17]
0.4 µg/mL: [6] | [26] | [28]
not listed: [1] | [4]
0.05 µg/mL: all other assays above
